Calls of active or inactive are those of the source.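 Rule for the calls, unless noted: active = visually confirmed hit in the image check and inhibition above 20%; inconclusive = visually confirmed hit but inhibition not above 20%; inactive = no visual hit in the image check.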

Experiment [1] in a line: inhibitors of TNFa-induced NFkB p65 translocation, primary screen, imaging, HUVEC, MLSMR starter and 10KST1 sets (AID 438;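 active = inhibition above 20% together with a positive visual image hit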;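 note: compound added about 3h40 before a 20 min TNFalpha stimulation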;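 for inhibition: signal is the nuclear over cytoplasmic p65 intensity ratio per well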). The settings on record: HUVEC TNFa-induced p65 nuclear translocation; cell count: measured here: nuclei count (cytotoxicity indicator), at 2.08 µM; inhibition: at 2 µM, stronger effect = higher value, 0% TNFa-plus-vehicle, 100% no-TNFa wells.
Experiment [2] is described as follows: inhibitors of mutant huntingtin aggregation, primary screen, imaging, exon1htt(103Q)mCFP cells, high-content imaging (AID 483;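 active = visual image review flags a hit and inhibition of aggregation exceeds 20%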;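 note: compound exposure lasted 3 days before fixation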;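 for nuclei count: percent of the per-plate median nuclei count of sample wells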). The settings on record: exon1htt(103Q)mCFP cell line, aggregate imaging, at 2 µM; inhibition of aggregation: stronger effect = higher value; nuclei count: measured here: cell count, toxicity.
A short description of experiment [3]: inhibitors of E-selectin induction by TNFa, primary screen, imaging, HUVEC, immunofluorescence, MLSMR starter and 10KST1 sets (AID 487).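 For inhibition: signal is fraction of cell area covered by stained E-selectin grains.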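 For nuclei count: 100% = median nuclei count of all wells on the same plate.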 Conditions: HUVEC TNFalpha-induced E-selectin immunofluorescence imaging, at 2 µM; inhibition: stronger effect = higher value; nuclei count: measured here: cell number, toxicity.
Experiment [4] concerns the target Voltage-gated potassium channel subunit beta-2 (Rattus norvegicus) (UniProt P62483). Put plainly: KvBeta enzyme negative modulators, primary screen, biochemical, NADPH fluorescence (AID 622;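 active = fluorescence slope higher than the sample average by over 3 SD, cut at about -0.22 in these data, passing the limit was not always enough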;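 note: slope of raw intensity against log time taken from 70 to 1610 s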). Conditions: recombinant KvBeta, 4-cyanobenzaldehyde reduction, at 10 µM, stronger effect = higher value.
Experiment [5] has the same target. As to the kind of experiment: KvBeta positive modulators, primary screen, biochemical, NADPH fluorescence (AID 623;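 active = NADPH fluorescence slope more negative than the mean of all samples by about 3 SD, 99.7% confidence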;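 note: fluorescence intensity change per second fitted from 20 to 320 s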). The settings on record: Recombinant KvBeta, NADPH fluorescence decrease slope, 10 min; at 10 µM; stronger effect = lower value.
In experiment [6] the target is Muscarinic acetylcholine receptor M4 (Homo sapiens) (UniProt P08173). As to the kind of experiment: compounds altering M4/GIRK thallium flux, either direction, primary screen, M4 allosteric agonist project, cell-based, HEK293 M4/GIRK, BTC-AM (AID 625;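 active = fluorescence slope after compound addition differing from the mean of all tested samples at 99.7% confidence, mostly higher but some lower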;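 note: thallium influx through GIRK channels coupled to M4 in HEK293 cells with BTC-AM dye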). The settings on record: at 10 µM, actives lie on both sides. Put shortly: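 Material – HEK293 cells with M4 receptor and GIRK channels · Buffer or medium – pH 7.3 thallium assay buffer · Doses – one dose, 10 µM final · Timing – cells overnight at 37 °C, BTC-AM loading 1 h, reads 2 min total · Measured by – kinetic fluorescence with BTC-AM dye · Controls – carbachol and DMSO controls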

A short description of experiment [7]: inhibitors of Sendai virus-induced IRF3 signaling, primary screen, TLR/RLR signaling modifier project, cell-based, Sendai virus stimulus, luciferase, 10K MLSCN set (AID 602276;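 active = inhibition at or above 50% at 10 µM; inactive = inhibition below 50%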;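 note: firefly luciferase from ISG56 promoter only with Renilla not read in this screen; 0% = Sendai virus plus DMSO and 100% = medium plus DMSO without virus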). Conditions: HEK293 RL24 IRF3 luciferase reporter, at 10 µM, stronger effect = higher value.
The nature of experiment [8]: inhibitors of poly I:C-induced TLR3 signaling, primary screen, cell-based, poly I:C stimulus, luciferase, 10K MLSCN set (AID 602277;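 active = inhibition of the reporter signal at or above 50%; inactive = inhibition below 50%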). The settings on record: HEK293-TLR3 RL24 IRF3 luciferase reporter, at 10 µM, stronger effect = higher value. For orientation: A reporter such as luciferase makes a cellular process visible.

Chain of Voltage-gated potassium channel subunit beta-2 (Rattus norvegicus) (P62483 whole entry, looked up): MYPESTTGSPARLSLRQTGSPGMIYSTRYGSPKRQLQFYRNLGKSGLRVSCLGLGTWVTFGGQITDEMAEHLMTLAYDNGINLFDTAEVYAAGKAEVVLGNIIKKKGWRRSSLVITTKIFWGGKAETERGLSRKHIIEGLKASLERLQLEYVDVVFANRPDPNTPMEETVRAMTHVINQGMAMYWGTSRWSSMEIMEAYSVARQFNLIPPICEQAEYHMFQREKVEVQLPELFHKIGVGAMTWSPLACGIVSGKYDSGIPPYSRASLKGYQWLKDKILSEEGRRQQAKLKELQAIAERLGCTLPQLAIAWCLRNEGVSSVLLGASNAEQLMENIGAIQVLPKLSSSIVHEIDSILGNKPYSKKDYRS
Chain of Muscarinic acetylcholine receptor M4 (Homo sapiens) (P08173 whole entry, looked up): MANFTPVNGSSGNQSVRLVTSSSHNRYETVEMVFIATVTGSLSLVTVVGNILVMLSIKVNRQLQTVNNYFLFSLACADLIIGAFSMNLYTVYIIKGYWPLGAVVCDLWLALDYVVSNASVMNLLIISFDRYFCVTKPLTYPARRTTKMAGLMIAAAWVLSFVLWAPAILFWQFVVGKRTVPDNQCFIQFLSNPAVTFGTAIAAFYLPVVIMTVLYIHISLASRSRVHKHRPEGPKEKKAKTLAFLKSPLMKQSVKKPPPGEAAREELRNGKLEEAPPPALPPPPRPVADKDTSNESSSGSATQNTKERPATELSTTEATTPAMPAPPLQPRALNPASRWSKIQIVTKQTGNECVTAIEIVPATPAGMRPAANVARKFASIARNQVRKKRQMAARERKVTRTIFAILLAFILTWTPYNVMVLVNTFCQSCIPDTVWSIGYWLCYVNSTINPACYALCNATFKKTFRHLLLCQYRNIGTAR

As usually defined, the inhibition is the relative decrease from the control value, in per cent. Regarding `CS(=O)(=O)N(CC(=O)O)c1cccc(Cl)c1`, the cell count in experiment [1] stood at 358. The inhibition is 9.8% (inactive) in experiment [1], -49% (inactive) in experiment [3], -12.6% (inactive) in experiment [7] and -6.52% (inactive) in experiment [8]. Moreover, the inhibition of aggregation in experiment [2] was -14.9% (inactive). The nuclei count in experiment [2] was found to be 106%; in experiment [3], 121%. Besides, the values for the fluorescence slope in experiment [4] and in experiment [6] were -0.544 (inactive) and 0.00338 (inactive), respectively. The NADPH fluorescence slope in experiment [5] is -0.00014 (inactive).

With `CC(=O)Nc1ccc(S(=O)(=O)n2nc(C)cc2C)cc1`, the cell count in experiment [1] is 495. Moreover, the inhibition in experiment [1] is -20.7% (inactive); in experiment [3], -163% (inactive); in experiment [7], 10% (inactive); in experiment [8] it was 7.63% (inactive). In addition, the inhibition of aggregation in experiment [2] is -16.2% (inactive). Further, the nuclei count in experiment [2] was 108%; in experiment [3] it was 105%. Also, the fluorescence slope in experiment [4] was -0.546 (inactive); in experiment [6], 0.00409 (inactive). Further, in experiment [5], the NADPH fluorescence slope is -0.000136 (inactive).

Regarding `CCCC1CC(C)(C(=O)Cn2[nH]c(=O)ccc2=O)OC1=O` (centres undefined), in experiment [1], the cell count was determined as 580. For the same compound, the inhibition in experiment [1] is -22.2% (inactive); in experiment [3], -76% (inactive); in experiment [7], 22.7% (inactive); in experiment [8], 25.6% (inactive). Moreover, the inhibition of aggregation in experiment [2] was -42.5% (inactive). Moreover, the nuclei count in experiment [2] was found to be 120%; in experiment [3] it was 104%. Besides, the fluorescence slope in experiment [4] is -0.515 (inactive); in experiment [6] it was 0.00625 (inactive). Besides, the NADPH fluorescence slope in experiment [5] is 0.000145 (inactive).

`CCOC(=O)N1CCN(c2cc3nccnc3cc2F)CC1`: the cell count in experiment [1] turned out to be 412. Also, the inhibition in experiment [1] is 3.1% (inactive); in experiment [3], -54.5% (inactive); in experiment [7], 10.4% (inactive); in experiment [8], -18.8% (inactive). The inhibition of aggregation in experiment [2] was -5.3% (inactive). The nuclei count turned out to be 113% in experiment [2] and 111% in experiment [3]. In addition, the figures for the fluorescence slope in experiment [4] and in experiment [6] were -0.173 (inactive) and 0.00552 (inactive), respectively. Besides, in experiment [5], the NADPH fluorescence slope was -4.3e-05 (inactive).

Take `Cc1nc(SCC(=O)NCc2ccco2)c2c(C)c(C)sc2n1`: the cell count in experiment [1] is 709. The inhibition in experiment [1] was -4% (inactive); in experiment [3] it was -4.2% (inactive); in experiment [7], 17.4% (inactive); in experiment [8], 17.9% (inactive). For the same compound, in experiment [2], the inhibition of aggregation is 15.2% (inactive). In addition, the figures for the nuclei count in experiment [2] and in experiment [3] were 85.7% and 112%, respectively. The results for the fluorescence slope in experiment [4] and in experiment [6] were -0.558 (inactive) and 0.00596 (inactive), respectively. In addition, the NADPH fluorescence slope in experiment [5] was -3.9e-05 (inactive).

As for `CCOC(=O)Nc1ccc2c(c1)N(C(=O)CN(CC)CC)c1ccccc1C=C2`, in experiment [1], the cell count turned out to be 389. The inhibition in experiment [1] was 3.3% (inactive); in experiment [3], -96.2% (inactive); in experiment [7], 18.3% (inactive); in experiment [8], 26.3% (inactive). The inhibition of aggregation in experiment [2] is -9.7% (inactive). Further, the nuclei count in experiment [2] came out at 108%; in experiment [3], 119%. In addition, the values for the fluorescence slope in experiment [4] and in experiment [6] were -0.577 (inactive) and 0.00312 (inactive), respectively. The NADPH fluorescence slope in experiment [5] was -0.000132 (inactive).

Turning to `Cc1ccc(-c2nnnn2CS(=O)(=O)c2ccccc2)cc1`, the cell count in experiment [1] was 433. Besides, the inhibition in experiment [1] was -11.8% (inactive); in experiment [3], -19.4% (inactive); in experiment [7], 16.3% (inactive); in experiment [8] it was 10.5% (inactive). Moreover, the inhibition of aggregation in experiment [2] is -9.7% (inactive). For the same compound, the nuclei count was 114% in experiment [2] and 122% in experiment [3]. For the same compound, the values for the fluorescence slope in experiment [4] and in experiment [6] were -0.598 (inactive) and 0.006 (inactive), respectively. Further, in experiment [5], the NADPH fluorescence slope is -1.2e-05 (inactive).

With `c1ccc2c(c1)C(=Nn1cnnc1)c1ccccc1-2`, the cell count in experiment [1] was 606. Moreover, the inhibition in experiment [1] was -3.4% (inactive); in experiment [3], -107% (inactive); in experiment [7], 10.6% (inactive); in experiment [8] it was 11% (inactive). Further, the inhibition of aggregation in experiment [2] is 15.7% (inactive). Besides, the nuclei count in experiment [2] was 101%; in experiment [3] it was 122%. The fluorescence slope was -0.448 (inactive) in experiment [4] and 0.00319 (inactive) in experiment [6]. Also, in experiment [5], the NADPH fluorescence slope is -6.8e-05 (inactive).

As for `CCC1(CC)NC(=O)NC1=O`, in experiment [1], the cell count stood at 665. For the same compound, the inhibition in experiment [1] was 2.2% (inactive); in experiment [3], 12.8% (inactive); in experiment [7], 16.7% (inactive); in experiment [8], 8.56% (inactive). In addition, in experiment [2], the inhibition of aggregation was -5.3% (inactive). Also, the nuclei count was found to be 89.9% in experiment [2] and 106% in experiment [3]. Further, the fluorescence slope in experiment [4] was -0.588 (inactive); in experiment [6], 0.00419 (inactive). The NADPH fluorescence slope in experiment [5] is -8.1e-05 (inactive).

Consider `CNC(=O)CSc1nnc(-c2cc(C)cc(C)c2)o1`, for which the cell count in experiment [1] stood at 669. Moreover, the inhibition in experiment [1] is -5% (inactive); in experiment [3], -34.6% (inactive); in experiment [7] it was 4.57% (inactive); in experiment [8], -12.1% (inactive). In experiment [2], the inhibition of aggregation is 0.4% (inactive). The nuclei count in experiment [2] stood at 123%; in experiment [3] it was 124%. The results for the fluorescence slope in experiment [4] and in experiment [6] were -0.547 (inactive) and 0.00519 (inactive), respectively. For the same compound, the NADPH fluorescence slope in experiment [5] was -3.9e-05 (inactive).

Consider `c1ccc(CNc2ccc3c(c2)ncn3C2CCCCC2)nc1`, for which, in experiment [1], the cell count was 171. Besides, the inhibition was -4.9% (inactive) in experiment [1], -12.5% (inactive) in experiment [3], -10.6% (inactive) in experiment [7] and -24.3% (inactive) in experiment [8]. Besides, in experiment [2], the inhibition of aggregation was 20% (inactive). Further, the nuclei count worked out at 78.3% in experiment [2] and 97% in experiment [3]. Also, the fluorescence slope is -0.58 (inactive) in experiment [4] and 0.00406 (inactive) in experiment [6]. In addition, the NADPH fluorescence slope in experiment [5] was 4.2e-05 (inactive).

As for `Cn1c(=O)c2c(nc(SCCCO)n2Cc2ccccc2Cl)n(C)c1=O`, the cell count in experiment [1] came to 531. Further, the inhibition is 7.2% (inactive) in experiment [1], 41% (inactive) in experiment [3], 7.16% (inactive) in experiment [7] and 22.9% (inactive) in experiment [8]. Further, the inhibition of aggregation in experiment [2] was -0.4% (inactive). The nuclei count is 96% in experiment [2] and 92.6% in experiment [3]. Moreover, the fluorescence slope in experiment [4] was -0.424 (inactive); in experiment [6], 0.00759 (inactive). In experiment [5], the NADPH fluorescence slope is 3e-05 (inactive).

Consider `Cc1nc2c(=O)oc3ccccc3c2n1-c1ccccc1`, for which the cell count in experiment [1] is 579. In addition, the inhibition in experiment [1] is 2.9% (inactive); in experiment [3], 33% (inactive); in experiment [7] it was 12.7% (inactive); in experiment [8], 23.7% (inactive). In addition, in experiment [2], the inhibition of aggregation is 30.6% (inactive). In addition, the nuclei count in experiment [2] was determined as 90.3%; in experiment [3] it was 30.7%. In addition, the results for the fluorescence slope in experiment [4] and in experiment [6] were -0.519 (inactive) and 0.0052 (inactive), respectively. In experiment [5], the NADPH fluorescence slope is -3.7e-05 (inactive).

As for `CC(=O)Nc1ccc(S(=O)(=O)N2CCN(C(C)CCc3ccccc3)CC2)cc1` (centres undefined), in experiment [1], the cell count came to 440. For the same compound, the inhibition in experiment [1] was 0% (inactive); in experiment [3] it was 1.2% (inactive); in experiment [7] it was 7.51% (inactive); in experiment [8], 20.1% (inactive). Further, the inhibition of aggregation in experiment [2] was 2.6% (inactive). Also, the nuclei count was 69.7% in experiment [2] and 96.1% in experiment [3]. The results for the fluorescence slope in experiment [4] and in experiment [6] were -0.538 (inactive) and 0.00422 (inactive), respectively. In addition, the NADPH fluorescence slope in experiment [5] was -6.4e-05 (inactive).

Source of the values: PubChem BioAssay.
